Active and inactive are the calls of the source. No cut-off for these calls is given here.
Legend:
[1] = target: Serine/threonine-protein kinase STK11 (Homo sapiens) (UniProt Q15831); assay: Inhibition of LKB1 assessed as residual activity at 1 uM relative to control
[2] = target: Serine/threonine-protein kinase 26 (Homo sapiens) (UniProt Q9P289); assay: Inhibition of MST4 assessed as residual activity at 10 uM relative to control
[3] = target: Insulin receptor-related protein (Homo sapiens) (UniProt P14616); assay: Inhibition of IRR assessed as residual activity at 1 uM relative to control
[4] = target: Serine/threonine-protein kinase STK11 (Homo sapiens) (UniProt Q15831); assay: Inhibition of LKB1 assessed as residual activity at 10 uM relative to control
[5] = target: Serine/threonine-protein kinase TBK1 (Homo sapiens) (UniProt Q9UHD2); assay: Inhibition of TBK1 assessed as residual activity at 1 uM relative to control
Mus musculus [6] = assay: Inhibition of LRRK2 phosphorylation at Ser935 in C57BL/6 mouse kidney at 50 mg/kg, po administered for 8 hrs followed by 2 hrs dosing; assay type: functional, organism-based; design: dose 50 mg/kg
Method in brief: (§1)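 Mice were dosed by oral gavage at 10 or 50 mg/kg. Brain, spleen and kidney were collected. Endogenous LRRK2 was resolved by SDS–PAGE and blotted with phospho-specific antibodies to Ser910 and Ser935 and with an antibody to total LRRK2.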

[7] = target: Proto-oncogene tyrosine-protein kinase Src (Homo sapiens) (UniProt P12931); assay: Inhibition of Src assessed as residual activity at 1 uM relative to control
[8] = target: Death-associated protein kinase 1 (Homo sapiens) (UniProt P53355); assay: Inhibition of DAPK1 assessed as residual activity at 1 uM relative to control
Method in brief: (§2)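 Standard radioactivity-based enzymatic assays were run across a 124-kinase panel (Dundee profiling), with compound at 1 µM. Kinase activity was expressed relative to control.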

[9] = target: Mitogen-activated protein kinase 15 (Homo sapiens) (UniProt Q8TD08); assay: Inhibition of ERK8 assessed as residual activity at 1 uM relative to control; method in brief: as §2
[10] = target: MAP kinase-interacting serine/threonine-protein kinase 2 (Homo sapiens) (UniProt Q9HBH9); assay: Inhibition of MNK2 assessed as residual activity at 10 uM relative to control
[11] = target: Serine/threonine-protein kinase Sgk1 (Homo sapiens) (UniProt O00141); assay: Inhibition of SGK1 assessed as residual activity at 1 uM relative to control
[12] = target: Tyrosine-protein kinase ZAP-70 (Homo sapiens) (UniProt P43403); assay: Inhibition of ZAP70 assessed as residual activity at 1 uM relative to control
Method in brief: (§3)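 Radioactivity-based enzymatic kinase assays run across a 124-kinase profiling panel (Dundee), reporting the remaining kinase activity relative to a control.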

[13] = target: Dual specificity protein kinase TTK (Homo sapiens) (UniProt P33981); assay: Inhibition of TTK assessed as residual activity at 10 uM relative to control; method in brief: as §3
Mus musculus [14] = assay: Inhibition of LRRK2 phosphorylation at Ser910 in C57BL/6 mouse spleen at 50 mg/kg, po administered for 8 hrs followed by 2 hrs dosing; assay type: functional, organism-based; design: dose 50 mg/kg; method in brief: as §1
Plasma [15] = assay: AUClast in Swiss albino mouse plasma at 10 mg/kg, po; assay type: ADME, organism-based; design: time 0 - last, dose 10 mg/kg, route oral; conditions: in vivo
Method in brief: (§4)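 Male Swiss Albino mice were given a single dose, either intravenous at 1 mg/kg or oral at 10 mg/kg. AUClast was measured in plasma and in brain. Half-life, plasma clearance, volume of distribution and oral bioavailability were derived from the plasma data.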

[16] = target: Serine/threonine-protein kinase PAK 5 (Homo sapiens) (UniProt Q9P286); assay: Inhibition of PAK5 assessed as residual activity at 10 uM relative to control
[17] = target: Leucine-rich repeat serine/threonine-protein kinase 2 (Mus musculus) (UniProt Q5S006); assay: Inhibition of wild type LRRK2 phosphorylation at Ser935 in mouse 3T3 cells after 90 mins by Western blot analysis; assay type: cell-based
Method in brief: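 Mouse Swiss 3T3 cells treated with DMSO or increasing inhibitor concentrations for 90 min. Endogenous LRRK2 in lysates immunoblotted with purified phospho-specific antibodies to Ser910 and Ser935 and with a total LRRK2 antibody. Blots done in duplicate, representative of at least two independent experiments.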

[18] = target: Mitogen-activated protein kinase 12 (Homo sapiens) (UniProt P53778); assay: Inhibition of p38gamma MAPK assessed as residual activity at 1 uM relative to control; method in brief: as §3
[19] = target: Mitogen-activated protein kinase kinase kinase 1 (Homo sapiens) (UniProt Q13233); assay: Inhibition of MEKK1 assessed as residual activity at 1 uM relative to control
[20] = target: Protein kinase C alpha type (Homo sapiens) (UniProt P17252); assay: Inhibition of PKCalpha assessed as residual activity at 10 uM relative to control
[21] = target: Tau-tubulin kinase 1 (Homo sapiens) (UniProt Q5TCY1); assay: Inhibition of TTBK1 assessed as residual activity at 10 uM relative to control; method in brief: as §3
[22] = target: Protein kinase C alpha type (Homo sapiens) (UniProt P17252); assay: Inhibition of PKCalpha assessed as residual activity at 1 uM relative to control
[23] = Inhibition of PKA assessed as residual activity at 1 uM relative to control
[24] = Inhibition of CK1 assessed as residual activity at 1 uM relative to control; method in brief: as §2
[25] = target: Serine/threonine-protein kinase TBK1 (Homo sapiens) (UniProt Q9UHD2); assay: Inhibition of TBK1 assessed as residual activity at 10 uM relative to control
[26] = target: Dual specificity tyrosine-phosphorylation-regulated kinase 2 (Homo sapiens) (UniProt Q92630); assay: Inhibition of DYRK2 assessed as residual activity at 10 uM relative to control
Mus musculus [27] = assay: Inhibition of LRRK2 phosphorylation at Ser935 in C57BL/6 mouse kidney at 10 mg/kg, po administered for 8 hrs followed by 2 hrs dosing; assay type: functional, organism-based; design: dose 10 mg/kg; method in brief: as §1
[28] = target: Death-associated protein kinase 1 (Homo sapiens) (UniProt P53355); assay: Inhibition of DAPK1 assessed as residual activity at 10 uM relative to control
[29] = Inhibition of CK2 assessed as residual activity at 1 uM relative to control
[30] = system: Leucine-rich repeat serine/threonine-protein kinase 2 (Homo sapiens), Q5S007 [A2016T]; assay: Inhibition of LRRK2 A2016T mutant phosphorylation at Ser935 expressed in HEK293 cells at 1 to 3 uM after 90 mins by immunoblot analysis; assay type: cell-based
Plasma [31] = assay: AUClast in Swiss albino mouse plasma at 1 mg/kg, iv; assay type: ADME, organism-based; design: time 0 - last, dose 1 mg/kg, route intravenous; conditions: in vivo; method in brief: as §4
[32] = target: Inhibitor of nuclear factor kappa-B kinase subunit beta (Homo sapiens) (UniProt O14920); assay: Inhibition of IKKbeta assessed as residual activity at 1 uM relative to control
[33] = target: Eukaryotic elongation factor 2 kinase (Homo sapiens) (UniProt O00418); assay: Inhibition of EF2K assessed as residual activity at 1 uM relative to control; method in brief: as §2
[34] = target: Dual specificity mitogen-activated protein kinase kinase 2 (Homo sapiens) (UniProt P36507); assay: Inhibition of MKK2 assessed as residual activity at 1 uM relative to control
[35] = target: Dual specificity mitogen-activated protein kinase kinase 2 (Homo sapiens) (UniProt P36507); assay: Inhibition of MKK2 assessed as residual activity at 10 uM relative to control

Dual specificity mitogen-activated protein kinase kinase 2 (Homo sapiens), sequence (P36507 whole entry): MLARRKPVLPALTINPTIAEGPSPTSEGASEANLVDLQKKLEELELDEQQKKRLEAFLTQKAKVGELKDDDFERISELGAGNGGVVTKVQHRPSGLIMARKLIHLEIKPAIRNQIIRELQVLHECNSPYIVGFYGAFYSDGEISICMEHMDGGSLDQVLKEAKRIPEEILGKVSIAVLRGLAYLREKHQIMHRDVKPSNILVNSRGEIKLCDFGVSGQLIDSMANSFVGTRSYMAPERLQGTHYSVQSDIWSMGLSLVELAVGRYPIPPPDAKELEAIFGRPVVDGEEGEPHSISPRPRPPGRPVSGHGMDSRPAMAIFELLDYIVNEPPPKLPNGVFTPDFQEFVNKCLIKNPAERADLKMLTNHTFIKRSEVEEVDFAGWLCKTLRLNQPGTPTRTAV
Serine/threonine-protein kinase STK11 (Homo sapiens), sequence (Q15831 whole entry): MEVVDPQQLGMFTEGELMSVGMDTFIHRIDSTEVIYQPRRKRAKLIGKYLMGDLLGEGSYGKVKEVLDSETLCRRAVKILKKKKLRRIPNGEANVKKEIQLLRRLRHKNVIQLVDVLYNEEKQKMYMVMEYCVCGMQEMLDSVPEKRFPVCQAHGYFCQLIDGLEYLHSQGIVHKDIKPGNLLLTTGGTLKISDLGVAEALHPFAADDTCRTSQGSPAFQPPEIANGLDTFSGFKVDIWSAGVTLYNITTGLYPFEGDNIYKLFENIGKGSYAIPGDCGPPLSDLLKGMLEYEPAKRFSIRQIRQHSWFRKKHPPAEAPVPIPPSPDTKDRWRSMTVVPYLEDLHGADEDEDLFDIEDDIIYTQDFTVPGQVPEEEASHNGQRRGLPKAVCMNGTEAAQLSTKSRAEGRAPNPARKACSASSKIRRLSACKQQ
Death-associated protein kinase 1 (Homo sapiens), sequence (P53355 whole entry, looked up): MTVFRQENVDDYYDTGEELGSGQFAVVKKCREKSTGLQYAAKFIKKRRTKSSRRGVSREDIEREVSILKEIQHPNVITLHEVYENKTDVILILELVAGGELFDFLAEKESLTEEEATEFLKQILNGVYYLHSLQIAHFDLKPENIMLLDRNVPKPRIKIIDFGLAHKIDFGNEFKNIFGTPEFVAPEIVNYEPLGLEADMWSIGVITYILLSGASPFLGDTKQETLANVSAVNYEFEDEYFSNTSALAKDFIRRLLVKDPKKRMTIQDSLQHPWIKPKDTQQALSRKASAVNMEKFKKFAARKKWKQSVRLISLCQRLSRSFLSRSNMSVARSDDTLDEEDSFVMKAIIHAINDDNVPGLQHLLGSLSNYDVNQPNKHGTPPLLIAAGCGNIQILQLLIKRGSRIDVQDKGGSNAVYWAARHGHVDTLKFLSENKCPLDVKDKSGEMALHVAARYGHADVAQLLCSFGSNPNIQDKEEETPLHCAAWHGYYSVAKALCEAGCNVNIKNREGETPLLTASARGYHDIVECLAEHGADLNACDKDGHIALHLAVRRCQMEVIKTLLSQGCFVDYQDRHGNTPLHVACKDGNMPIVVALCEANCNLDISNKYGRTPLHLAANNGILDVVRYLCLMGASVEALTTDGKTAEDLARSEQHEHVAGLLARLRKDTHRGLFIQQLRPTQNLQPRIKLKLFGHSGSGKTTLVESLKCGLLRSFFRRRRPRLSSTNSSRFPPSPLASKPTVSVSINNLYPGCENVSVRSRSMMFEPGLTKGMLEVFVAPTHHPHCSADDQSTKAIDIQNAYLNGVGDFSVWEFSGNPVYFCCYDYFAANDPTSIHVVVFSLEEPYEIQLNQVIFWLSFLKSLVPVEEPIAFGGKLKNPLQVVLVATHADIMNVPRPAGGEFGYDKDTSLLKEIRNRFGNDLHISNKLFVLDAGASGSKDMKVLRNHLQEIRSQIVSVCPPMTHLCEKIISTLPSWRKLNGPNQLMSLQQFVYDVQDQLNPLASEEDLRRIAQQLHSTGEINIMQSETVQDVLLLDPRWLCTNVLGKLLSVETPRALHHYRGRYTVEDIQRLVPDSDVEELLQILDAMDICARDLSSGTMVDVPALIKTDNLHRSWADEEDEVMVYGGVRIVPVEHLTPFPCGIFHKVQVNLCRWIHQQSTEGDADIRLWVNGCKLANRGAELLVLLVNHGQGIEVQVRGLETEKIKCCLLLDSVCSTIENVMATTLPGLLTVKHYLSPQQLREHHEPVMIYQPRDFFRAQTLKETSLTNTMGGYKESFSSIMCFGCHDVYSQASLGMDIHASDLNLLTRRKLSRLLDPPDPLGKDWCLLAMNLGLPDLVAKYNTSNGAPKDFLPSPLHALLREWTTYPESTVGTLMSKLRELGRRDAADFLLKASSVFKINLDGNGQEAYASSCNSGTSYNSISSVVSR
Serine/threonine-protein kinase TBK1 (Homo sapiens), sequence (Q9UHD2 whole entry): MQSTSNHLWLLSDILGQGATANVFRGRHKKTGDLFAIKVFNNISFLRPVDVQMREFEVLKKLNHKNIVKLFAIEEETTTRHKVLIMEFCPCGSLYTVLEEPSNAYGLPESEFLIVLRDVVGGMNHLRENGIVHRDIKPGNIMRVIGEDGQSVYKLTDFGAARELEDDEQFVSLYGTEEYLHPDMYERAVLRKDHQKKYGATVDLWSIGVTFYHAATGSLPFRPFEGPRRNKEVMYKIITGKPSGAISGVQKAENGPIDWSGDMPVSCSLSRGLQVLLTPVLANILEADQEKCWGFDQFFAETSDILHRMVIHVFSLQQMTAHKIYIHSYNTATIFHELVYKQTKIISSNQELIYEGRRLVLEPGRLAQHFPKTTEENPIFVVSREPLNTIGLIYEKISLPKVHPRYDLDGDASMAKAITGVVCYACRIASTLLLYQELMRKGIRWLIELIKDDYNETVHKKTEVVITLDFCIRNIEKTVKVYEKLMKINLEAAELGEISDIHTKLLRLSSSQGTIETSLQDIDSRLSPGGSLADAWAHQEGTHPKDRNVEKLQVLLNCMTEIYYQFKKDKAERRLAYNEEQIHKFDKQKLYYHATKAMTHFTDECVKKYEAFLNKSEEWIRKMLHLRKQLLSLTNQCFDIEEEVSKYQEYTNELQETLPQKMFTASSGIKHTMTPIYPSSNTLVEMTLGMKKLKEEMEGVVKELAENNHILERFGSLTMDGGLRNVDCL
Eukaryotic elongation factor 2 kinase (Homo sapiens), sequence (O00418 whole entry): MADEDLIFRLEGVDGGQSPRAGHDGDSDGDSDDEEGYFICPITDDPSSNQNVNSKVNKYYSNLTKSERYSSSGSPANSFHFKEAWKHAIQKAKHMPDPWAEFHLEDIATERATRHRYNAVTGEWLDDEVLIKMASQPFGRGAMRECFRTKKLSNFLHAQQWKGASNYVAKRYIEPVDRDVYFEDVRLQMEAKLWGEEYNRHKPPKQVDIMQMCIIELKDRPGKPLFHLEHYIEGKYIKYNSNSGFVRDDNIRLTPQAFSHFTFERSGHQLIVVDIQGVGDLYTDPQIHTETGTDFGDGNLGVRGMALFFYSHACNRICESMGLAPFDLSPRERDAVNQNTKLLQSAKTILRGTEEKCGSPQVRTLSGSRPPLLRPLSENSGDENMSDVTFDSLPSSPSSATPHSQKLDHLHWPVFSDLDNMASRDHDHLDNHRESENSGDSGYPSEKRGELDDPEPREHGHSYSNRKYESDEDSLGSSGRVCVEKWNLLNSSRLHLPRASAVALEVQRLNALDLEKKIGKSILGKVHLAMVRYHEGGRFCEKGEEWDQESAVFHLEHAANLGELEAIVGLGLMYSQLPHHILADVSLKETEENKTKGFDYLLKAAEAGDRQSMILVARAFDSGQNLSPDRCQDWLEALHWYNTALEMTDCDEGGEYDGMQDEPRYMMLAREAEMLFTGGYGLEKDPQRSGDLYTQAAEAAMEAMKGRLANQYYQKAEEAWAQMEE
Proto-oncogene tyrosine-protein kinase Src (Homo sapiens), sequence (P12931 2-536 limits assumed): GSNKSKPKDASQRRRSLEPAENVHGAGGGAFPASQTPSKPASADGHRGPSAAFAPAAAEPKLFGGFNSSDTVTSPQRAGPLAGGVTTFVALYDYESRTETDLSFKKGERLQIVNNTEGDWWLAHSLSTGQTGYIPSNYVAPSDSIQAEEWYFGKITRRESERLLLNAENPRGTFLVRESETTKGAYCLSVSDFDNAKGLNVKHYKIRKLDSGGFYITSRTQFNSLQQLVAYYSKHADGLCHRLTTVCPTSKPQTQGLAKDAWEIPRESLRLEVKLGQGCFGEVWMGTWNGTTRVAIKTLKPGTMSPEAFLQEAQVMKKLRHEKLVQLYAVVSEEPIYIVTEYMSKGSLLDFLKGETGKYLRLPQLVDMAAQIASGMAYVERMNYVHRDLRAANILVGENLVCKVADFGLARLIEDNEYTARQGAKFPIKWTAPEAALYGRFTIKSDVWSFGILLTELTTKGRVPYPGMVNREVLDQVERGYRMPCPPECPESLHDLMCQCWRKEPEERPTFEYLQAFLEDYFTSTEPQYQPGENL

Activity [1]: 94%
Activity [2]: 55%
Activity [3]: 98%
Activity [4]: 77%
Activity [5]: 93%
Activity [7]: 44%
Activity [10]: 60%
Activity [11]: 88%
Activity [12]: 113%
Activity [13]: 47%
AUClast (Plasma [15]): 6374 ng·h/mL
Activity [16]: 35%
inhibition [17]: Dose-dependent effect
Activity [18]: 102%
Activity [19]: 109%
Activity [20]: 122%
Activity [21]: 101%
Activity [22]: 109%
Activity [23]: 90%
Activity [24]: 102%
Activity [25]: 71%
Activity [26]: 106%
Activity [29]: 75%
inhibition [30]: Active
AUClast (Plasma [31]): 772 ng·h/mL
Activity [32]: 98%
Activity [33]: 96%
Activity [34]: 69%
Activity [35]: 30%
SMILES: COc1cc(N2CCC(N3CCN(C)CC3)CC2)ccc1Nc1ncc(Cl)c(Nc2ccccc2S(=O)(=O)C(C)C)n1 [TAE-684]
inhibition (Mus musculus [6]): Active
Activity [8]: 98%
Activity [9]: 47%
inhibition (Mus musculus [14]): Active
inhibition (Mus musculus [27]): Active
Activity [28]: 79%
